Laboratory results taken from ChEMBL document CHEMBL4017487, “Design and Synthesis of γ- and δ-Lactam M1 Positive Allosteric Modulators (PAMs): Convulsion and Cholinergic Toxicity of an M1-Selective PAM with Weak Agonist Activity” (J Med Chem, 2017).

Legend:
[1] = (§1) Ratio of unbound Cmax in dog brain assessed as convulsions at 15 mg/kg, po administered as single dose to unbound brain concentration for agonist activity at muscarinic acetylcholine receptor M1 in C57BL/6 mouse assessed as required to show 2 fold increase in IP1 accumulation in striatum at 1 to 10 mg/kg, sc; format: organism-based
[2] = target: T1, Muscarinic acetylcholine receptor M1 (Homo sapiens, UniProt P11229); test: Agonist activity at human muscarinic acetylcholine receptor M1 expressed in CHO cells assessed as increase in calcium mobilization at 13 uM incubated for 10 mins by Fluo-8-AM dye based FLIPR assay relative to control; format: cell-based; settings: read-out: %max
T1 sequence (P11229 whole entry): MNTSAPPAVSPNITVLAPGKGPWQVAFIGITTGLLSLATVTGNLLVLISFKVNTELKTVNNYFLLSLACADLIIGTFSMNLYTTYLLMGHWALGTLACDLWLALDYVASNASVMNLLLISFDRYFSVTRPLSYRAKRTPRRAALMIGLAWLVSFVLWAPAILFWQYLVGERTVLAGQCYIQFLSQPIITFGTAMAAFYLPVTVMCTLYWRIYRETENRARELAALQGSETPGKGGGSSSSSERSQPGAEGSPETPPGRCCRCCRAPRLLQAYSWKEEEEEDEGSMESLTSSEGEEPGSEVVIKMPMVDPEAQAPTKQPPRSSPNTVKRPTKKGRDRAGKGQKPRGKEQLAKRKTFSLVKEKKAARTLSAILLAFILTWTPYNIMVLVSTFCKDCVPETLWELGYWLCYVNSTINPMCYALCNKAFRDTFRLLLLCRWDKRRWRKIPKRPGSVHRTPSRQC

Mus musculus = test: In vivo agonist activity at muscarinic acetylcholine receptor M1 in C57BL/6 mouse assessed as unbound brain concentration required to show 2 fold increase in IP1 accumulation in striatum at 1 to 10 mg/kg, sc measured after 2 hrs; format: organism-based
Procedure, shortened: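 Cb,u giving a 2-fold rise in striatal IP1 in C57BL/6 mice, estimated by interpolation of individual-mouse IP1 versus free brain exposure data.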

Canis familiaris [3] = test: Toxicity in dog assessed as unbound Cmax in brain required to show convulsions at 15 mg/kg, po administered as single dose using spray dried dispersion formulation; format: organism-based, Canis lupus familiaris; settings: in vivo
[4] = as §1, with “rat” for “dog”, “45” for “15”; format: organism-based
[5] = target: T1, Muscarinic acetylcholine receptor M1; test: Displacement of [3H]PT-1284 human muscarinic acetylcholine receptor M1 expressed in CHO cell membranes after 90 mins scintillation counting method
Canis familiaris [6] = test: Toxicity in dog assessed as unbound Cmax in plasma required to show convulsions at 15 mg/kg, po administered as single dose using spray dried dispersion formulation; format: organism-based, Canis lupus familiaris; settings: in vivo
[7] = target: T1, Muscarinic acetylcholine receptor M1; test: Agonist activity at human muscarinic acetylcholine receptor M1 expressed in CHO cells assessed as increase in calcium mobilization incubated for 10 mins by Fluo-8-AM dye based FLIPR assay; format: cell-based
Procedure, shortened: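 M1 FLIPR calcium mobilization run in agonist mode (compound added without the EC20 ACh used in PAM mode). Top concentration 10 μM. EC50 values are geometric means of at least three experiments.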

[8] = target: T1, Muscarinic acetylcholine receptor M1; test: Positive allosteric modulation of human muscarinic acetylcholine receptor M1 expressed in CHO cells assessed as increase in acetylcholine-induced calcium mobilization preincubated for 10 mins followed by acetylcholine addition by Fluo-8-AM dye based FLIPR assay; format: ADME, cell-based
Procedure, shortened: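 M1 potentiation (PAM) format: calcium mobilization read on a FLIPR plate reader with an EC20 concentration of ACh present. EC50 is the geometric mean of at least three experiments.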

MDR1 = test: Efflux ratio of permeability from basolateral to apical side over apical to basolateral side in MDCK1 cells expressing MDR1; format: ADME, cell-based, Canis lupus familiaris; settings: dog, MDCK-MDR1
Procedure, shortened: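 MDCKI-MDR1 cells (MDCK epithelial line transfected with MDR1/P-gp; from the NIH). Permeability measured as a rate in 10−6 cm/s in both directions; value is the BA/AB ratio.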

[9] = Intrinsic clearance in human liver microsomes; format: ADME, microsome; settings: read-out: CLH
Rattus norvegicus [10] = test: Toxicity in rat assessed as unbound Cmax in plasma required to show convulsions at 45 mg/kg, po administered as single dose; format: organism-based; settings: in vivo
Rattus norvegicus [11] = test: Toxicity in rat assessed as unbound Cmax in brain required to show convulsions at 45 mg/kg, po administered as single dose; format: organism-based; settings: in vivo
[12] = Ratio of unbound AUC in rat brain to plasma at 45 mg/kg, po administered as single dose; format: ADME, organism-based
Procedure, shortened: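 Rats, 3 per sex, received a single oral 45 mg/kg dose as a nanosuspension in 1.25% w/v hydroxypropyl cellulose SL with 0.05% docusate sodium in purified water. The brain/plasma ratio is the AUC ratio of unbound drug in brain to unbound drug in plasma. It was used to estimate unbound brain levels from measured unbound plasma Cmax.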

Cytochrome P450 3A4 = Cytochrome P450 3A4 (Homo sapiens, UniProt P08684); test: Time dependent inhibition of CYP3A4 (unknown origin) by high throughput assay relative to 2-((3R,4S)-3-Hydroxytetrahydro-2H-pyran-4-yl)-5-methyl-6-(4-(oxazol-4-yl)benzyl)isoindolin-1-one; format: ADME
Chain of Cytochrome P450 3A4 (P08684 whole entry): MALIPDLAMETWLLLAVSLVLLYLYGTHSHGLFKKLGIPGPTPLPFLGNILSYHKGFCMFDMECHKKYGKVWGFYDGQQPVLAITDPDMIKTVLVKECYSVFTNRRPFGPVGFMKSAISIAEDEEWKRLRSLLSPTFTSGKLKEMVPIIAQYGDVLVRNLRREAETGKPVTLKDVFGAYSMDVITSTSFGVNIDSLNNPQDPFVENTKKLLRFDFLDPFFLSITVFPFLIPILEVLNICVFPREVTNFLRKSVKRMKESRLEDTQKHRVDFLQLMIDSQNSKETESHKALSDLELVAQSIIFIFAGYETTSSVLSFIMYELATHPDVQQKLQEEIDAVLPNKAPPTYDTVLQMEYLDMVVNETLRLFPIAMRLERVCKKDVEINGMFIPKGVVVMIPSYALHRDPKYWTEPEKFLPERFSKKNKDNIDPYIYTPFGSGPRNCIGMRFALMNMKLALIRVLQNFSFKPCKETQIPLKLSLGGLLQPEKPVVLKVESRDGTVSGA

Row | SMILES | EC50 [8] [nM] | efflux ratio (MDR1) | CLint scaled [9] [mL/min/kg] | other results
1 | Cc1cnc(C(=O)N[C@H]2CCOC[C@@H]2O)cc1Cc1ccc(-c2cscn2)cc1 |  |  |  | selectivity ratio [1]: 20; Emax at 13 µM [2]: 34%; Drug uptake(free) (Mus musculus): 14 nM; fCmax (Canis familiaris [3]): 290 nM; selectivity ratio [4]: > 29; Ki [5]: 19 nM; fCmax (Canis familiaris [6]): 950 nM; EC50 [7]: > 4000 nM
2 | Cc1cn(-c2ccc(Cc3cc4c(cc3C)CN([C@H]3CCOC[C@@H]3O)C4=O)cc2)cn1 | 45 | 63 | 30 | 
3 | Cc1cc2c(cc1Cc1ccc(-c3cnn(C)c3)cc1)C(=O)N([C@H]1CCOC[C@@H]1O)C2 | 27 | 7.6 | 15 | 
4 | Cn1ccc(-c2ccc(Cn3cc(C(=O)N[C@H]4CCOC[C@@H]4O)c4ncccc43)cc2)n1 |  |  |  | Drug uptake(free) (Mus musculus): 32 nM
5 | Cc1nc(-c2ccc(Cc3cc4c(cc3C)CN([C@H]3CCOC[C@@H]3O)C4=O)cc2)co1 | 50 | 11 | 13 | 
6 | Cc1ccc(Cc2cc3c(=O)n([C@H]4CCCC[C@@H]4O)cnc3c3ccccc23)cn1 [MK-7622] | 63 |  |  | fCmax (Rattus norvegicus [10]): 550 nM; Emax at 13 µM [2]: 62%; Drug uptake(free) (Mus musculus): 4 nM; selectivity ratio [4]: 33; fCmax (Rattus norvegicus [11]): 130 nM; Kp uu [12]: 0.24; Ki [5]: 8 nM; EC50 [7]: > 2000 nM
7 | Cc1cc2c(cc1Cc1ccc(-n3cccn3)cc1)C(=O)N([C@H]1CCOC[C@@H]1O)C2 | 36 | 18 | < 8 | 
8 | Cc1cc2c(cc1Cc1ccc(-n3ccnc3)cc1)C(=O)N([C@H]1CCOC[C@@H]1O)C2 | 68 | 53 | < 8 | 

Continued by falling EC50 [8], values first:

Row | EC50 [8] [nM] | efflux ratio (MDR1) | CLint scaled [9] [mL/min/kg] | SMILES | other results
9 | 26 | 2.7 | 13 | Cc1cc2c(cc1Cc1ccc(-c3cocn3)cc1)C(=O)N([C@H]1CCOC[C@@H]1O)CC2 | fold change (FC) (Cytochrome P450 3A4): 6
10 | 24 | 11 | 10 | Cc1cc2c(cc1Cc1ccc(-c3cscn3)cc1)C(=O)N([C@H]1CCOC[C@@H]1O)C2 | 
11 | 23 | 14 | 21 | Cc1nc(-c2ccc(Cc3cc4c(cc3C)CCN([C@H]3CCOC[C@@H]3O)C4=O)cc2)co1 | 
12 | 18 | 11 | 15 | Cc1cc2c(cc1Cc1ccc(-n3cccn3)cc1)C(=O)N([C@H]1CCOC[C@@H]1O)CC2 | 
13 | 7 | 12 | 25 | Cc1cc2c(cc1Cc1ccc(-c3cscn3)cc1)C(=O)N([C@H]1CCOC[C@@H]1O)CC2 | 
